GSK3A inh = human GSK-3 alpha kinase inhibition; P49840; ADP-Glo luminescence, 60 min; inhibition, % at 10 µM; actives 0.1% (n = 320,000); AID 2650;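 active = more than half of replicates show inhibition above 20%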;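 note: GST-tagged GSK-3 alpha with peptide substrate and 25 µM ATP; 0% = DMSO neutral wells and 100% = GW8510 positive control wells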
STK33 kinase inh = inhibitors of human STK33 kinase; Q9BYT3; purified STK33, MBP phosphorylation, ADP-Glo luminescence; inhibition, % at 10 µM; actives 0.073% (n = 320,000); AID 2661;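 active = inhibition at or above 25%, using the most active replicate where run in duplicate; inactive = inhibition below 25%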
DYRK1A inh = blocks rat Dyrk1A kinase activity | AID 504441 | inhibition, % at 12.5 µM | Q63470 | ADP-Glo luminescence, NFATc1 peptide | actives 0.43% (n = 310,000); in the data active = inhibition above about 50%;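 note: plate controls were vehicle with enzyme for no effect and no enzyme for full effect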
CDK5 inh = CDK5/p35 (human) kinase inhibition. Q00535+Q15078. Recombinant CDK5/p35, ADP-Glo luminescence, 60 min. inhibition, % at 10 µM. actives 0.01% (n = 330,000). AID 488839;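 active = highest replicate inhibition of at least 50% and at least 75% of replicates reaching 50%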;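 note: plate controls were DMSO neutral control for no effect and GW8510 at 10 µM for full effect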
Target sequence (Q00535 whole entry, looked up): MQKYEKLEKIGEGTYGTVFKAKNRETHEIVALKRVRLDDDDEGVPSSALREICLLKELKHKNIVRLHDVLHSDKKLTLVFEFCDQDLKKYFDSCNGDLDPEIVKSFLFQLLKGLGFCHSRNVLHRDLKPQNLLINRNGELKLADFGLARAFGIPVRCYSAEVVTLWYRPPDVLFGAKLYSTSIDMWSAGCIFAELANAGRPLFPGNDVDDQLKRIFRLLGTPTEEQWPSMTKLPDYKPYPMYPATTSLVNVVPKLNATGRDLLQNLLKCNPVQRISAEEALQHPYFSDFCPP
Target sequence (Q15078 whole entry, looked up): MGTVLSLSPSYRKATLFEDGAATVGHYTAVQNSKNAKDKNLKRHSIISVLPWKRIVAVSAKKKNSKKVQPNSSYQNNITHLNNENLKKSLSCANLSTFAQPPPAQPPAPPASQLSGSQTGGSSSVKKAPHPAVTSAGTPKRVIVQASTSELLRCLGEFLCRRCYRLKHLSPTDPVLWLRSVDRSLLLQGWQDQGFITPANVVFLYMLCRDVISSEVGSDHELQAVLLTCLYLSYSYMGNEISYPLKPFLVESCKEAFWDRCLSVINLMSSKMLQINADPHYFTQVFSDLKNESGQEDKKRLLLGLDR
GSK3beta inhib = human GSK3beta kinase inhibition | GST-GSK3beta kinase, ADP-Glo luminescence, 60 min; hits give low values | activity score (negative = inhibition), % at 10 µM | actives 0.038% (n = 300,000) | AID 2097;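 active = more than half of replicate wells score below -50%, meaning over 50% inhibition versus plate controls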;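 note: 0% = median DMSO wells and -100% = median GW8510 positive control wells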
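Assay system: GST-fused GSK3beta enzyme, cell-free / Medium: Tris pH 7.5 buffer with MgCl2, DTT, BSA, heparin / Also added: peptide substrate plus 25 µM ATP (final) / Compound: 10 µM single point / Timing: kinase reaction with compound 60 min at room temperature / Detection: ADP-Glo luminescence / Benchmarks: DMSO neutral wells and GW8510 at 20 µM as positive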
Active calls of the source: *; · = no result given. The sample as a whole holds a higher share of hits than the screen did.

SMILES	GSK3A inh	STK33 kinase inh	DYRK1A inh	CDK5 inh	GSK3beta inhib
CCN1CCN(c2cc(C)c3cc(NC(=O)c4ccc(Br)o4)ccc3n2)CC1	-2	29*	4	2	1
COc1ccc(S(=O)(=O)NCCCCCC(=O)O)cc1C(=O)O	-2	-2	1	1	-1
O=C1CCn2c1c(O)c1ccccc1c2=O	·	·	5	1	·
CN(C)c1nc2sc3c(c2c(=O)n1C)CC(C)(C)OC3	2	38*	1	2	6
C/C(NCCCn1ccnc1)=C(\C#N)C(N)=O	51*	-1	6	0	-22
Cc1cc(C(=O)O)ccc1N=Cc1c(O)ccc2ccccc12	0	26*	·	0	1
CCc1ccc(C(=O)/C=C/c2cnn(C)c2C)s1	-3	-1	-8	-2	1
COc1ccccc1C1CCN(C(=O)C2CCCCC2)CC1	-2	-2	2	0	2
CCCN(CCC)Cc1c(C(=O)N/N=C/c2ccoc2)nnn1-c1nonc1N	72*	1	-1	1	-58*
COc1ccc(N2CSC3=C(C#N)C(c4cccs4)CC(=O)N3C2)cc1 (stereo not drawn)	91*	1	3	0	-50
COc1ccc2noc3c2c1C(=O)c1ccccc1-3	6	12	15	-1	1
CCN(CC)c1ccc(Nc2nc(N3CCOCC3)c3ccccc3n2)cc1	1	28*	7	-2	0
CN(C)c1cc[n+](CC(=O)Nc2ccc(Cl)cc2)cc1	-3	-2	1	15	-1
Nc1nc(NCCCN2CCOCC2)nc(Nc2cccc(F)c2)c1[N+](=O)[O-]	57*	-3	38	0	-71*
CN1CCN(C=NC2=NN(c3cccc(C(F)(F)F)c3)CC2)CC1	0	30*	-1	-2	0
Cn1c(=O)c(C(=O)COc2ccc(F)cc2Cl)c(N)n(Cc2ccccc2)c1=O	-1	1	10	-1	-1
Cn1cccc1/C=N/NC(=O)c1ccco1	-1	-1	3	0	2
CC(=C/c1ccco1)/C=N/NC(=O)c1nnn(-c2nonc2N)c1CN(C)C	59*	-1	-2	1	3
CC(C)Cc1ccc(/C=C/C(=O)N2CCOCC2)cc1	0	0	·	0	0
Cc1nn(Cc2ccc(Cl)cc2)c(C)c1NC(=O)c1cc(C(C)C)on1	-3	-1	1	1	4
CC(=O)OC[C@H]1O[C@@H](Oc2cc(O)cc3oc(-c4ccc(O)cc4)cc(=O)c23)[C@H](O[C@@H]2O[C@@H](C)[C@H](O)[C@@H](O)[C@H]2O)[C@@H](O)[C@@H]1O	-1	6	8	-4	·
Fc1ccc(/C=N/Nc2ncnc3nc[nH]c23)cc1F	65*	8	25	14	-21
CCOC(=O)C1(Cc2cccc(F)c2)CCN(C(=O)C2CCC2)CC1	-4	-1	-2	0	-1
O=C(CSc1nnc(-c2ccc(C(F)(F)F)cn2)o1)Nc1cccc(Cl)c1	-3	-2	12	0	1
CN1CCN(S(=O)(=O)c2cccc(C(=O)N(C)C(c3ccccc3)c3ccccc3)c2)CC1	-2	-1	17	-2	0
SMILES	GSK3A inh	STK33 kinase inh	DYRK1A inh	CDK5 inh	GSK3beta inhib
CCS(=O)(=O)Nc1ccc(C2=NN(C(=O)c3ccccc3)C(c3cccs3)C2)cc1 (stereo not drawn)	-4	-2	-3	-1	2
CCN(CC)Cc1c(C(=O)N/N=C/c2ccc(C)o2)nnn1-c1nonc1N	32	0	-2	0	-1
CC(C)(C)[C@@H]1C=C(C(=O)N2CCN(Cc3ccccc3)CC2)O[C@H](OCc2ccc(CO)cc2)C1	-3	-1	3	1	9
CNC(=O)c1c[nH]c2ccc(S(=O)(=O)Nc3ccccc3F)cc2c1=O	-2	46*	-3	0	-1
c1coc(C2Nc3ccccc3-c3nc4ccccc4n32)c1 (stereo not drawn)	5	36*	6	3	0
CCN(CC)Cc1c(C(=O)N/N=C/c2cccc3ccccc23)nnn1-c1nonc1N	3	1	3	2	2
Clc1cccc(Cc2ccc(Cl)nn2)c1	-1	-1	1	2	2
Cc1ccc(-c2nc(Nc3cccc(O)c3)c3ccccc3n2)cc1	16	0	64*	1	0
O=C(NCc1ccco1)c1ccc(CS(=O)Cc2cccc(Cl)c2)o1 (stereo not drawn)	0	-1	5	1	0
CCc1c(C)c(C#N)c2nc3ccccc3n2c1NCCOC	-2	0	19	-1	-2
Nc1nc(NCCCN2CCOCC2)nc(Nc2ccc(F)cc2)c1[N+](=O)[O-]	51*	0	10	0	12
Cc1[nH][nH]c(=O)c1N=Nc1ccc(Br)c(Cl)c1	1	2	9	-1	0
Nc1c(O)ccc2c1C(=O)c1ccccc1C2=O	30	35*	·	·	-13
Cc1c(CN(C)C)c2c(n1C)C(=O)c1ccc(Br)cc1-2	55*	1	36	4	-37
CC(CC(=O)Nc1ncc([N+](=O)[O-])s1)c1ccccc1 (stereo not drawn)	52*	-2	·	3	-20
O=C(Nc1cccc(Cl)c1)Nc1ccc(Br)cc1F	0	-1	8	1	0
CC(C)S(=O)(=O)C1=NSC2=NC(=O)/C(=C\c3ccc(-c4ccccc4)o3)C(=N)N21	7	15	47	-2	5
O=C(CSCC(=O)Nc1nc(-c2ccc3c(c2)OCO3)cs1)Nc1nccs1	1	1	0	0	0
NS(=O)(=O)c1ccc2c(c1)C(=NO)c1cc(S(N)(=O)=O)ccc1-2	-1	72*	6	0	2
Cn1c(O)c(C2=c3ccccc3=NC2=O)[nH]c1=S	-1	-2	-5	3	-5
CC(=O)Oc1cc(O)c2c(=O)c(OC(C)=O)c(-c3ccc(OC(C)=O)c(OC(C)=O)c3)oc2c1	29	11	86*	15	-22
COc1ccc(CNc2nc3ccccc3s2)cc1OC	2	89*	6	-1	4
CCOc1cc(C2C(C(=O)c3ccc(C)cc3)=C(C(=O)OC)Nc3nnnn32)ccc1O (stereo not drawn)	0	1	4	1	1

Assay outcomes from PubChem.
